ChEMBL document CHEMBL5303300, “EUbOPEN Chemogenomics Library - Multiplex” (2023)
Several values for one entry are separate records, joined by “and”; a condition that tells them apart may be missing. Identical values can stand only once.

Key:
Assay type in all cases: toxicity, cell-based
[1] = test system: U2OS; test: Multiplex assay against U2OS; details: human, number of replicates 2
Method in brief: (§1)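 Phenotypes for tubulin, mitochondrial mass and membrane permeability are expressed as per cents of healthy-nucleus cells. Cells were stained live at seeding with Hoechst33342, BioTracker Green Microtubule Cytoskeleton Dye, MitoTracker Red and Annexin V Alexa Fluor 680, then imaged after compound addition on a CQ1 microscope at 37°C and 5% CO2. Machine-learning gating in CellPathfinder separated Hoechst high-intensity objects from normal cells, divided normal cells by nuclear state (healthy, pyknosed, fragmented) and divided pyknosed cells into mitotic or apoptotic.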

[2] = test system: Fibroblast; test: Multiplex assay against human fibroblast; details: number of replicates 2; method in brief: as §1
[3] = test system: HEK-293T; test: Multiplex assay against HEK293T; details: human, number of replicates 2; method in brief: as §1
[4] = 12 h, 1 µM, compound concentration 1 uM
[5] = 12 h, 10 µM, compound concentration 10 uM
[6] = 24 h, 1 µM, compound concentration 1 uM
[7] = 24 h, 10 µM, compound concentration 10 uM
[8] = 48 h, 1 µM, compound concentration 1 uM
[9] = 48 h, 10 µM, compound concentration 10 uM

Compound: CN(C)C/C=C/C(=O)Nc1cccc(S(=O)(=O)N2CCC(NC(=O)c3n[nH]cc3NC(=O)c3c(Cl)cc(Cl)cc3Cl)CC2)c1
- Population Apoptotic (%) [1, 4]: 78% and 85%
- Population Fragmented Nuclei (%) [1, 4]: 15% and 10%
- Population Healthy Nuclei (%) [1, 4]: 50% and 56%
- Population Hoechst High Intensity Objects (%) [1, 4]: 0%
- Population Membrane Permeable-Phenotype (%) [1, 4]: 15% and 7%
- Population Mitotic Cells (%) [1, 4]: 21% and 14%
- Population Normal (%) [1, 4]: 100% and 99%
- Population Pyknosed Nuclei (%) [1, 4]: 35% and 33%
- Population Tubulin-Different-Phenotype (%) [1, 4]: 65% and 50%
- Population Apoptotic (%) [1, 5]: 80% and 82%
- Population Fragmented Nuclei (%) [1, 5]: 8% and 13%
- Population Healthy Nuclei (%) [1, 5]: 15% and 11%
- Population Hoechst High Intensity Objects (%) [1, 5]: 0%
- Population Membrane Permeable-Phenotype (%) [1, 5]: 80% and 83%
- Population Mitochondria Different-Phenotype (%) [1, 5]: 45% and 66%
- Population Mitotic Cells (%) [1, 5]: 19% and 17%
- Population Normal (%) [1, 5]: 99% and 100%
- Population Pyknosed Nuclei (%) [1, 5]: 76% and 75%
- Population Tubulin-Different-Phenotype (%) [1, 5]: 100% and 83%
- Population Apoptotic (%) [1, 6]: 65% and 93%
- Population Fragmented Nuclei (%) [1, 6]: 25% and 9%
- Population Healthy Nuclei (%) [1, 6]: 29% and 40%
- Population Hoechst High Intensity Objects (%) [1, 6]: 0%
- Population Membrane Permeable-Phenotype (%) [1, 6]: 6% and 13%
- Population Mitochondria Different-Phenotype (%) [1, 6]: 13% and 20%
- Population Normal (%) [1, 6]: 100%
- Population Pyknosed Nuclei (%) [1, 6]: 45% and 50%
- Population Tubulin-Different-Phenotype (%) [1, 6]: 86% and 59%
- Population Apoptotic (%) [1, 7]: 97%
- Population Fragmented Nuclei (%) [1, 7]: 11% and 9%
- Population Healthy Nuclei (%) [1, 7]: 4% and 3%
- Population Hoechst High Intensity Objects (%) [1, 7]: 0% and 2%
- Population Membrane Permeable-Phenotype (%) [1, 7]: 100% and 83%
- Population Mitochondria Different-Phenotype (%) [1, 7]: 100% and 83%
- Population Mitotic Cells (%) [1, 7]: 2%
- Population Normal (%) [1, 7]: 100% and 97%
- Population Pyknosed Nuclei (%) [1, 7]: 84% and 87%
- Population Tubulin-Different-Phenotype (%) [1, 7]: 100%
- Population Apoptotic (%) [1, 8]: 76% and 97%
- Population Healthy Nuclei (%) [1, 8]: 9% and 17%
- Population Hoechst High Intensity Objects (%) [1, 8]: 4% and 5%
- Population Normal (%) [1, 8]: 95% and 94%
- Population Pyknosed Nuclei (%) [1, 8]: 60% and 74%
- Population Tubulin-Different-Phenotype (%) [1, 8]: 100% and 82%
- Population Apoptotic (%) [1, 9]: 93%
- Population Fragmented Nuclei (%) [1, 9]: 0% and 6%
- Population Healthy Nuclei (%) [1, 9]: 23% and 10%
- Population Hoechst High Intensity Objects (%) [1, 9]: 0% and 1%
- Population Membrane Permeable-Phenotype (%) [1, 9]: 90% and 94%
- Population Mitochondria Different-Phenotype (%) [1, 9]: 90% and 72%
- Population Mitotic Cells (%) [1, 9]: 6%
- Population Normal (%) [1, 9]: 100% and 98%
- Population Pyknosed Nuclei (%) [1, 9]: 76% and 83%
- Population Tubulin-Different-Phenotype (%) [1, 9]: 100% and 88%
- Population Apoptotic (%) [2, 4]: 51% and 32%
- Population Fragmented Nuclei (%) [2, 4]: 12% and 7%
- Population Healthy Nuclei (%) [2, 4]: 59% and 65%
- Population Hoechst High Intensity Objects (%) [2, 4]: 0% and 1%
- Population Membrane Permeable-Phenotype (%) [2, 4]: 11% and 14%
- Population Mitochondria Different-Phenotype (%) [2, 4]: 1% and 5%
- Population Mitotic Cells (%) [2, 4]: 48% and 67%
- Population Normal (%) [2, 4]: 100% and 98%
- Population Pyknosed Nuclei (%) [2, 4]: 28% and 26%
- Population Tubulin-Different-Phenotype (%) [2, 4]: 45% and 40%
- Total Cell Count [2, 4]: 158 and 185
- Population Apoptotic (%) [2, 5]: 47% and 44%
- Population Fragmented Nuclei (%) [2, 5]: 28% and 26%
- Population Healthy Nuclei (%) [2, 5]: 36% and 40%
- Population Hoechst High Intensity Objects (%) [2, 5]: 0%
- Population Membrane Permeable-Phenotype (%) [2, 5]: 18% and 10%
- Population Mitochondria Different-Phenotype (%) [2, 5]: 4% and 5%
- Population Mitotic Cells (%) [2, 5]: 52% and 55%
- Population Normal (%) [2, 5]: 100%
- Population Pyknosed Nuclei (%) [2, 5]: 34% and 32%
- Population Tubulin-Different-Phenotype (%) [2, 5]: 82% and 72%
- Total Cell Count [2, 5]: 243 and 248
- Population Apoptotic (%) [2, 6]: 74% and 57%
- Population Fragmented Nuclei (%) [2, 6]: 12% and 11%
- Population Healthy Nuclei (%) [2, 6]: 62% and 63%
- Population Hoechst High Intensity Objects (%) [2, 6]: 0%
- Population Membrane Permeable-Phenotype (%) [2, 6]: 12% and 17%
- Population Mitochondria Different-Phenotype (%) [2, 6]: 6% and 3%
- Population Mitotic Cells (%) [2, 6]: 25% and 42%
- Population Normal (%) [2, 6]: 100%
- Population Pyknosed Nuclei (%) [2, 6]: 25%
- Population Tubulin-Different-Phenotype (%) [2, 6]: 52% and 41%
- Total Cell Count [2, 6]: 140 and 177
- Population Apoptotic (%) [2, 7]: 73% and 77%
- Population Fragmented Nuclei (%) [2, 7]: 19% and 21%
- Population Healthy Nuclei (%) [2, 7]: 15% and 20%
- Population Hoechst High Intensity Objects (%) [2, 7]: 0%
- Population Membrane Permeable-Phenotype (%) [2, 7]: 25% and 12%
- Population Mitochondria Different-Phenotype (%) [2, 7]: 25% and 21%
- Population Mitotic Cells (%) [2, 7]: 26% and 22%
- Population Normal (%) [2, 7]: 99% and 100%
- Population Pyknosed Nuclei (%) [2, 7]: 65% and 57%
- Population Tubulin-Different-Phenotype (%) [2, 7]: 80% and 74%
- Total Cell Count [2, 7]: 227 and 226
- Population Apoptotic (%) [2, 8]: 70% and 64%
- Population Fragmented Nuclei (%) [2, 8]: 14% and 12%
- Population Healthy Nuclei (%) [2, 8]: 44% and 50%
- Population Hoechst High Intensity Objects (%) [2, 8]: 0%
- Population Membrane Permeable-Phenotype (%) [2, 8]: 18%
- Population Mitotic Cells (%) [2, 8]: 29% and 35%
- Population Normal (%) [2, 8]: 100%
- Population Pyknosed Nuclei (%) [2, 8]: 40% and 37%
- Population Tubulin-Different-Phenotype (%) [2, 8]: 39% and 51%
- Total Cell Count [2, 8]: 166 and 150
- Population Apoptotic (%) [2, 9]: 91% and 94%
- Population Fragmented Nuclei (%) [2, 9]: 16% and 12%
- Population Healthy Nuclei (%) [2, 9]: 5% and 6%
- Population Hoechst High Intensity Objects (%) [2, 9]: 1% and 0%
- Population Membrane Permeable-Phenotype (%) [2, 9]: 80% and 66%
- Population Mitochondria Different-Phenotype (%) [2, 9]: 10% and 0%
- Population Mitotic Cells (%) [2, 9]: 8% and 5%
- Population Normal (%) [2, 9]: 98% and 99%
- Population Pyknosed Nuclei (%) [2, 9]: 77% and 80%
- Population Tubulin-Different-Phenotype (%) [2, 9]: 70% and 66%
- Total Cell Count [2, 9]: 191 and 189
- Population Apoptotic (%) [3, 4]: 38% and 72%
- Population Fragmented Nuclei (%) [3, 4]: 3% and 4%
- Population Healthy Nuclei (%) [3, 4]: 89% and 87%
- Population Hoechst High Intensity Objects (%) [3, 4]: 10%
- Population Membrane Permeable-Phenotype (%) [3, 4]: 2% and 1%
- Population Mitochondria Different-Phenotype (%) [3, 4]: 49% and 45%
- Population Mitotic Cells (%) [3, 4]: 61% and 28%
- Population Normal (%) [3, 4]: 89%
- Population Pyknosed Nuclei (%) [3, 4]: 6% and 7%
- Population Tubulin-Different-Phenotype (%) [3, 4]: 86% and 90%
- Total Cell Count [3, 4]: 376 and 356
- Population Apoptotic (%) [3, 5]: 87% and 90%
- Population Fragmented Nuclei (%) [3, 5]: 2% and 4%
- Population Healthy Nuclei (%) [3, 5]: 84% and 79%
- Population Hoechst High Intensity Objects (%) [3, 5]: 16% and 14%
- Population Membrane Permeable-Phenotype (%) [3, 5]: 5% and 1%
- Population Mitochondria Different-Phenotype (%) [3, 5]: 87% and 88%
- Population Mitotic Cells (%) [3, 5]: 12% and 9%
- Population Normal (%) [3, 5]: 83% and 85%
- Population Pyknosed Nuclei (%) [3, 5]: 13% and 16%
- Population Tubulin-Different-Phenotype (%) [3, 5]: 96% and 97%
- Total Cell Count [3, 5]: 417 and 374
- Population Apoptotic (%) [3, 6]: 80%
- Population Fragmented Nuclei (%) [3, 6]: 2% and 3%
- Population Healthy Nuclei (%) [3, 6]: 90% and 85%
- Population Hoechst High Intensity Objects (%) [3, 6]: 13% and 11%
- Population Membrane Permeable-Phenotype (%) [3, 6]: 1% and 0%
- Population Mitochondria Different-Phenotype (%) [3, 6]: 70% and 63%
- Population Mitotic Cells (%) [3, 6]: 19% and 20%
- Population Normal (%) [3, 6]: 86% and 88%
- Population Pyknosed Nuclei (%) [3, 6]: 7% and 10%
- Population Tubulin-Different-Phenotype (%) [3, 6]: 87% and 89%
- Total Cell Count [3, 6]: 336 and 325
- Population Apoptotic (%) [3, 7]: 94% and 91%
- Population Fragmented Nuclei (%) [3, 7]: 2% and 4%
- Population Healthy Nuclei (%) [3, 7]: 64% and 53%
- Population Hoechst High Intensity Objects (%) [3, 7]: 19% and 22%
- Population Membrane Permeable-Phenotype (%) [3, 7]: 3% and 4%
- Population Mitochondria Different-Phenotype (%) [3, 7]: 93% and 90%
- Population Mitotic Cells (%) [3, 7]: 6% and 8%
- Population Normal (%) [3, 7]: 80% and 77%
- Population Pyknosed Nuclei (%) [3, 7]: 32% and 42%
- Population Tubulin-Different-Phenotype (%) [3, 7]: 71% and 67%
- Total Cell Count [3, 7]: 381 and 319
- Population Apoptotic (%) [3, 8]: 92% and 73%
- Population Fragmented Nuclei (%) [3, 8]: 3% and 2%
- Population Healthy Nuclei (%) [3, 8]: 86% and 82%
- Population Hoechst High Intensity Objects (%) [3, 8]: 20% and 12%
- Population Membrane Permeable-Phenotype (%) [3, 8]: 1%
- Population Mitochondria Different-Phenotype (%) [3, 8]: 75% and 81%
- Population Normal (%) [3, 8]: 79% and 87%
- Population Pyknosed Nuclei (%) [3, 8]: 10% and 15%
- Population Tubulin-Different-Phenotype (%) [3, 8]: 85% and 91%
- Total Cell Count [3, 8]: 328 and 309
- Population Apoptotic (%) [3, 9]: 78% and 71%
- Population Fragmented Nuclei (%) [3, 9]: 6%
- Population Healthy Nuclei (%) [3, 9]: 30% and 25%
- Population Hoechst High Intensity Objects (%) [3, 9]: 14%
- Population Membrane Permeable-Phenotype (%) [3, 9]: 3% and 7%
- Population Mitochondria Different-Phenotype (%) [3, 9]: 90% and 76%
- Population Mitotic Cells (%) [3, 9]: 21% and 28%
- Population Normal (%) [3, 9]: 85%
- Population Pyknosed Nuclei (%) [3, 9]: 62% and 68%
- Population Tubulin-Different-Phenotype (%) [3, 9]: 65% and 78%
- Total Cell Count [3, 9]: 442 and 399
